From ChEMBL document CHEMBL4819003, “Optimization of novel oxidative DIMs as Nur77 modulators of the Nur77-Bcl-2 apoptotic pathway” (Eur J Med Chem, 2021)

What was measured:
HCT-116 [1] = assay: Cytotoxicity against human HCT-116 cells assessed as inhibition of cell growth measured after 24 hrs by MTT assay; type: functional, cell-based; conditions: Homo sapiens, HCT-116, 24 h
Outline: (§1)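 MTT viability assay, 24 h exposure to a concentration series, 10^4 cells/well. Cancer lines were in DMEM (BT549, MDA-MB-231) or RPMI-1640 (HCT116, SW620) with 10% FBS. MCF10A and NCM460 were in DMEM with 20% FBS and 10 ng/ml EGF. MTT at 5 mg/mL for 4 h at 37 °C, formazan dissolved in DMSO, A490. IC50 from curve fit; mean ± SD, at least 6 experiments.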

HCT-116 [2] = assay: Induction of apoptosis in human HCT-116 cells assessed as early apoptotic cells at 0.5 uM measured after 6 hrs by Annexin V-FITC/PI staining based flow cytometry method (reference value: 1.39%); type: functional
Outline: (§2)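 Cells seeded at 1×10^6 per well and treated with 0.5 µM for 6 h. Floating and adherent cells pooled, stained with Annexin V-FITC for 10 min and propidium iodide for 5 min, then analysed immediately by flow cytometry in FITC and PC5.5 channels. Mean ± SD, n = 3.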

SW-620 [3] = assay: Induction of apoptosis in human SW-620 cells assessed as late apoptotic cells at 0.5 uM measured after 6 hrs by Annexin V-FITC/PI staining based flow cytometry method (reference value: 0.05%); type: functional; outline: as §2
MDA-MB-231 [4] = assay: Induction of apoptosis in human MDA-MB-231 cells assessed as viable cells at 0.5 uM measured after 6 hrs by Annexin V-FITC/PI staining based flow cytometry method (reference value: 98.51%); type: functional; conditions: read-out: Activity; outline: as §2
SW-620 [5] = assay: Induction of apoptosis in human SW-620 cells assessed as necrotic cells at 0.5 uM measured after 6 hrs by Annexin V-FITC/PI staining based flow cytometry method (reference value: 0.26%); type: functional; outline: as §2
MDA-MB-231 [6] = assay: Cytotoxicity against human MDA-MB-231 cells assessed as inhibition of cell growth measured after 24 hrs by MTT assay; type: functional, cell-based; conditions: MDA-MB-231, 24 h; outline: as §1
BT-549 [7] = assay: Induction of apoptosis in human BT-549 cells assessed as early apoptotic cells at 0.5 uM measured after 6 hrs by Annexin V-FITC/PI staining based flow cytometry method (reference value: 1.27%); type: functional; outline: as §2
BT-549 [8] = assay: Induction of apoptosis in human BT-549 cells assessed as late apoptotic cells at 0.5 uM measured after 6 hrs by Annexin V-FITC/PI staining based flow cytometry method (reference value: 0.11%); type: functional; outline: as §2
BT-549 [9] = assay: Induction of apoptosis in human BT-549 cells assessed as necrotic cells at 0.5 uM measured after 6 hrs by Annexin V-FITC/PI staining based flow cytometry method (reference value: 0.11%); type: functional; outline: as §2
MDA-MB-231 [10] = assay: Induction of apoptosis in human MDA-MB-231 cells assessed as necrotic cells at 0.5 uM measured after 6 hrs by Annexin V-FITC/PI staining based flow cytometry method (reference value: 0.11%); type: functional; outline: as §2
HCT-116 [11] = assay: Induction of apoptosis in human HCT-116 cells assessed as necrotic cells at 0.5 uM measured after 6 hrs by Annexin V-FITC/PI staining based flow cytometry method (reference value: 0.37%); type: functional; outline: as §2
[12] = molecular target: T1, Nuclear receptor subfamily 4immunitygroup A member 1 (Homo sapiens, UniProt P22736); assay: Binding affinity to recombinant human N-terminal His-tagged Nur77-LBD (367 to 598 residues) expressed in Escherichia coli BL21 DE3 by surface plasmon resonance assay
T1 sequence (P22736 whole entry, the tested form may be a part): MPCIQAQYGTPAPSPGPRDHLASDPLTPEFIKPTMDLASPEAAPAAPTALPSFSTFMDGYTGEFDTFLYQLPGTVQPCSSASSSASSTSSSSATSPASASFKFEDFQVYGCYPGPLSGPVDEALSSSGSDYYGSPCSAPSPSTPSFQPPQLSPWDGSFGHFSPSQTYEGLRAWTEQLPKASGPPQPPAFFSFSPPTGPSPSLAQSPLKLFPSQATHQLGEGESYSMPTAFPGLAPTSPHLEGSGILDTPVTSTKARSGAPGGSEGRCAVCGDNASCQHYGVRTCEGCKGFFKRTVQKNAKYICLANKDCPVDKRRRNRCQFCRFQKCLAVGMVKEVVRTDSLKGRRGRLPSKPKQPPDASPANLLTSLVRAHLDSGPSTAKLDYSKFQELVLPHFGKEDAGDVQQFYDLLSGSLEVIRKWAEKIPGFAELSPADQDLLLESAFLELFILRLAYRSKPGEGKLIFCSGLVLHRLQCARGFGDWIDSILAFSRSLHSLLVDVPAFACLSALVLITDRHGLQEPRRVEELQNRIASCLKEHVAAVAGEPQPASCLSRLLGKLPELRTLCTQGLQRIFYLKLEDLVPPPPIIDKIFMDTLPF
Outline: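 His-tagged human Nur77-LBD (367–598) from E. coli BL21 DE3, diluted to 0.05 mg/mL in 10 mM NaAc pH 5.0 and amine-coupled to a CM5 chip (~9000 RU). Compounds at 0.01–5 µM in PBS with 0.4% DMSO, 25 °C, 30 µL/min; 150 s association, 420 s dissociation, regeneration with 10 mM glycine-HCl pH 2.5. Reference- and blank-subtracted; Kd from global 1:1 kinetic fit.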

NCM460 = assay: Cytotoxicity against human NCM460 cells assessed as inhibition of cell growth measured after 24 hrs by MTT assay; type: cell-based; conditions: Homo sapiens, NCM460, 24 h; outline: as §1
BT-549 [13] = assay: Cytotoxicity against human BT-549 cells assessed as inhibition of cell growth measured after 24 hrs by MTT assay; type: functional, cell-based; conditions: BT-549, 24 h; outline: as §1
SW-620 [14] = assay: Cytotoxicity against human SW-620 cells assessed as inhibition of cell growth measured after 24 hrs by MTT assay; type: functional, cell-based; conditions: SW-620, 24 h; outline: as §1
MDA-MB-231 [15] = assay: Induction of apoptosis in human MDA-MB-231 cells assessed as late apoptotic cells at 0.5 uM measured after 6 hrs by Annexin V-FITC/PI staining based flowcytometry method (reference value: 0.11%); type: functional; outline: as §2
[16] = molecular target: T1, Nuclear receptor subfamily 4immunitygroup A member 1; assay: Binding affinity to recombinant human N-terminal His-tagged Nur77-LBD (367 to 598 residues) expressed in Escherichia coli BL21 DE3 by flourescence quenching assay
Outline: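 Human Nur77-LBD (367–598), N-terminal His tag, pET15b in E. coli BL21 DE3, Ni resin purified. Nur77-LBD at 1 µM in PBS in a quartz cell, titrated with compound over 0.01–1 µM at 25 °C. Excitation 280 nm, emission scanned 300–500 nm; peak intensity at 330 nm versus compound concentration fitted to a reported formula for Kd.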

MCF-10A = assay: Cytotoxicity against human MCF-10A cells assessed as inhibition of cell growth measured after 24 hrs by MTT assay; type: cell-based; conditions: Homo sapiens, MCF-10A, 24 h; outline: as §1
[17] = Half life in female Sprague-Dawley rat at 0.5 mg/kg, iv measured for 36 hrs by LC-MS/MS analysis; type: ADME, organism-based; conditions: in vivo
SW-620 [18] = assay: Induction of apoptosis in human SW-620 cells assessed as early apoptotic cells at 0.5 uM measured after 6 hrs by Annexin V-FITC/PI staining based flow cytometry method (reference value: 1.02%); type: functional
BT-549 [19] = assay: Induction of apoptosis in human BT-549 cells assessed as viable cells at 0.5 uM measured after 6 hrs by Annexin V-FITC/PI staining based flow cytometry method (reference value: 98.51%); type: functional; conditions: read-out: Activity; outline: as §2
MDA-MB-231 [20] = assay: Induction of apoptosis in human MDA-MB-231 cells assessed as early apoptotic cells at 0.5 uM measured after 6 hrs by Annexin V-FITC/PI staining based flow cytometry method (reference value: 1.27%); type: functional; outline: as §2
HCT-116 [21] = assay: Induction of apoptosis in human HCT-116 cells assessed as late apoptotic cells at 0.5 uM measured after 6 hrs by Annexin V-FITC/PI staining based flow cytometry method (reference value: 0.06%); type: functional; outline: as §2
HCT-116 [22] = assay: Induction of apoptosis in human HCT-116 cells assessed as viable cells at 0.5 uM measured after 6 hrs by Annexin V-FITC/PI staining based flow cytometry method (reference value: 98.18%); type: functional; conditions: read-out: Activity; outline: as §2
[23] = Selectivity index, ratio of IC50 for human MCF-10A cells to IC50 for human MDA-MB-231 cells; type: toxicity; conditions: MCF-10A cells versus MDA-MB-231 cells, read-out: Ratio IC50

SMILES | IC50 (HCT-116 [1]) [µM] | Activity (HCT-116 [2]) [%] | Activity (SW-620 [3]) [%] | viability at 0.5 µM (MDA-MB-231 [4]) [%] | Activity (SW-620 [5]) [%] | IC50 (MDA-MB-231 [6]) [µM] | Activity (BT-549 [7]) [%] | Activity (BT-549 [8]) [%] | Activity (BT-549 [9]) [%] | Activity (MDA-MB-231 [10]) [%] | Activity (HCT-116 [11]) [%] | Kd [12] [µM] | IC50 (NCM460) [µM] | IC50 (BT-549 [13]) [µM] | IC50 (SW-620 [14]) [µM] | Activity (MDA-MB-231 [15]) [%] | Kd [16] [µM] | IC50 (MCF-10A) [µM] | Activity (SW-620 [18]) [%] | viability at 0.5 µM (BT-549 [19]) [%] | also measured
CS(=O)(=O)[O-].FC(F)(F)c1ccc([C+](c2c[nH]c3ccccc23)c2c[nH]c3ccccc23)cc1 | 0.27 | 11.05 | 15.18 | 85.7 | 1.47 | 0.22 | 20.65 | 4.21 | 1.17 | 1.47 | 3.81 | 0.11 | 6.84 | 0.17 | 0.18 | 0.65 | 0.217 | 4.29 | 12.97 | 74 | half-life [17]: 5.91 h; Activity (MDA-MB-231 [20]): 12.18%; Activity (HCT-116 [21]): 3.58%; viability at 0.5 µM (HCT-116 [22]): 81.6%
CS(=O)(=O)[O-].Cn1cc([C+](c2ccc(C(F)(F)F)cc2)c2c[nH]c3ccccc23)c2ccccc21 | 0.09 | 44.48 | 62.95 | 33.7 | 0.38 | 0.06 | 73.75 | 10.97 | 0.88 | 0.74 | 2.3 | 0.033 | 4.63 | 0.04 | 0.1 | 3.04 | 0.066 | 2.19 | 29.59 | 14.4 | selectivity ratio [23]: 40; Activity (MDA-MB-231 [20]): 62.49%; Activity (HCT-116 [21]): 19.94%; viability at 0.5 µM (HCT-116 [22]): 33.3%
